Laboratory results: ChEMBL document CHEMBL1955761, “Privileged scaffolds or promiscuous binders: a comparative study on rhodanines and related heterocycles in medicinal chemistry” (J Med Chem, 2012)
The source made the active and inactive calls.

Tests used:
Dengue virus = assay: Inhibition of Dengue virus NS2B-NS3 protease using Abz-NleKRRS-3-(NO2)Y as substrate at 50 uM preincubated for 15 mins measured every sec for 15 mins by fluorimetric analysis
Prothrombin (Bos taurus) = Prothrombin (Bos taurus) (UniProt P00735); assay: Inhibition of bovine plasma thrombin using Boc-Val-Pro-Arg-AMC as substrate at 25 uM preincubated for 15 mins measured after 10 mins by fluorimetric assay
How it was run: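 Purchased bovine plasma thrombin at 10 nM final, preincubated 15 min with 25 μM inhibitor; reaction started with 50 μM substrate. Buffer 50 mM Tris-HCl pH 7.5, 150 mM NaCl, 0.05% Tween 20. Triplicate, averaged.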

Escherichia coli [1] = assay: Inhibition of Escherichia coli MurA using PEP as substrate assessed as inorganic phosphate release at 25 uM preincubated for 10 mins measured after 60 mins […]
Escherichia coli [2] = assay: Inhibition of Escherichia coli MetAP at 10 uM after 15 mins by fluorescence analysis

O=C1NC(=O)/C(=C/C=C/c2ccco2)S1
inhibition (Dengue virus): inactive | inhibition (Prothrombin (Bos taurus)): 24% | inhibition (Escherichia coli [1]): 24% | inhibition (Escherichia coli [2]): 12%

O=C1NC(=O)/C(=C/c2ccc([N+](=O)[O-])cc2)N1
inhibition (Dengue virus): 26% | inhibition (Prothrombin (Bos taurus)): inactive | inhibition (Escherichia coli [1]): inactive | inhibition (Escherichia coli [2]): inactive

O=C1NC(=S)N/C1=C\c1ccc2ccccc2c1
inhibition (Dengue virus): 46% | inhibition (Prothrombin (Bos taurus)): 27% | inhibition (Escherichia coli [1]): 32% | inhibition (Escherichia coli [2]): 15%

O=C1NC(=S)N/C1=C\c1ccco1
inhibition (Dengue virus): 46% | inhibition (Prothrombin (Bos taurus)): 14% | inhibition (Escherichia coli [1]): 22% | inhibition (Escherichia coli [2]): inactive

O=C1NC(=O)[C@@H](Cc2ccccc2)N1
inhibition (Dengue virus): inactive | inhibition (Prothrombin (Bos taurus)): inactive | inhibition (Escherichia coli [1]): inactive | inhibition (Escherichia coli [2]): inactive

O=C1NC(=S)N/C1=C\C=C\c1ccco1
inhibition (Dengue virus): 37% | inhibition (Prothrombin (Bos taurus)): 38% | inhibition (Escherichia coli [1]): 69% | inhibition (Escherichia coli [2]): 23%

O=C1NC(=S)N/C1=C\c1cccs1
inhibition (Dengue virus): 48% | inhibition (Prothrombin (Bos taurus)): 16% | inhibition (Escherichia coli [1]): inactive | inhibition (Escherichia coli [2]): inactive

CN(C)c1ccc(/C=C2\SC(=O)NC2=O)cc1
inhibition (Dengue virus): 20% | inhibition (Prothrombin (Bos taurus)): 11% | inhibition (Escherichia coli [1]): inactive | inhibition (Escherichia coli [2]): 13%

O=C1NC(=O)/C(=C/c2sccc2Cl)N1
inhibition (Dengue virus): inactive | inhibition (Prothrombin (Bos taurus)): inactive | inhibition (Escherichia coli [1]): inactive | inhibition (Escherichia coli [2]): inactive

O=C1NC(=S)N/C1=C\c1ccc([N+](=O)[O-])cc1
inhibition (Dengue virus): 35% | inhibition (Prothrombin (Bos taurus)): 19% | inhibition (Escherichia coli [1]): 15% | inhibition (Escherichia coli [2]): 13%

COc1ccc(/C=C2\SC(=S)NC2=O)cc1
inhibition (Dengue virus): 42% | inhibition (Prothrombin (Bos taurus)): 16% | inhibition (Escherichia coli [1]): inactive | inhibition (Escherichia coli [2]): inactive

O=C1NC(=S)N/C1=C\c1cc(Br)cs1
inhibition (Dengue virus): 42% | inhibition (Prothrombin (Bos taurus)): 15% | inhibition (Escherichia coli [1]): 57% | inhibition (Escherichia coli [2]): 11%

O=C1NC(=S)S/C1=C\c1ccc(Cl)s1
inhibition (Dengue virus): 54% | inhibition (Prothrombin (Bos taurus)): 27% | inhibition (Escherichia coli [1]): 13% | inhibition (Escherichia coli [2]): inactive

O=C1NC(=O)C(Cc2cccs2)N1 (stereo not given)
inhibition (Dengue virus): inactive | inhibition (Prothrombin (Bos taurus)): inactive | inhibition (Escherichia coli [1]): inactive | inhibition (Escherichia coli [2]): inactive

O=C1NC(=S)N/C1=C\c1ccc(O)cc1
inhibition (Dengue virus): 48% | inhibition (Prothrombin (Bos taurus)): 39% | inhibition (Escherichia coli [1]): 11% | inhibition (Escherichia coli [2]): inactive

O=C1NC(=S)N/C1=C\c1ccccc1
inhibition (Dengue virus): 35% | inhibition (Prothrombin (Bos taurus)): 17% | inhibition (Escherichia coli [1]): inactive | inhibition (Escherichia coli [2]): 12%

COc1ccc(/C=C2\NC(=S)NC2=O)cc1
inhibition (Dengue virus): 50% | inhibition (Prothrombin (Bos taurus)): 13% | inhibition (Escherichia coli [1]): inactive | inhibition (Escherichia coli [2]): inactive

COc1ccccc1/C=C1\NC(=S)NC1=O
inhibition (Dengue virus): 28% | inhibition (Prothrombin (Bos taurus)): 15% | inhibition (Escherichia coli [1]): 10% | inhibition (Escherichia coli [2]): 18%

COc1cc(/C=C2\NC(=S)NC2=O)ccc1O
inhibition (Dengue virus): 38% | inhibition (Prothrombin (Bos taurus)): 23% | inhibition (Escherichia coli [1]): 72% | inhibition (Escherichia coli [2]): 26%

COc1cc(/C=C2\NC(=O)NC2=O)ccc1O
inhibition (Dengue virus): 13% | inhibition (Prothrombin (Bos taurus)): inactive | inhibition (Escherichia coli [1]): 17% | inhibition (Escherichia coli [2]): inactive

C/C(=C1/NC(=S)NC1=O)c1ccc(F)cc1
inhibition (Dengue virus): inactive | inhibition (Prothrombin (Bos taurus)): 23% | inhibition (Escherichia coli [1]): 29% | inhibition (Escherichia coli [2]): 18%

O=C1NC(=S)N/C1=C\c1cc2ccccc2[nH]1
inhibition (Dengue virus): 44% | inhibition (Prothrombin (Bos taurus)): 23% | inhibition (Escherichia coli [1]): 15% | inhibition (Escherichia coli [2]): inactive

COc1cccc(/C=C2\NC(=O)NC2=O)c1
inhibition (Dengue virus): 18% | inhibition (Prothrombin (Bos taurus)): inactive | inhibition (Escherichia coli [1]): inactive | inhibition (Escherichia coli [2]): inactive

O=C1NC(=O)/C(=C/c2ccc(O)cc2)N1
inhibition (Dengue virus): 26% | inhibition (Prothrombin (Bos taurus)): 14% | inhibition (Escherichia coli [1]): inactive | inhibition (Escherichia coli [2]): inactive

C/C(=C1/NC(=S)NC1=O)c1cccs1
inhibition (Dengue virus): 43% | inhibition (Prothrombin (Bos taurus)): 20% | inhibition (Escherichia coli [1]): 50% | inhibition (Escherichia coli [2]): 42%
